A value given as a limit tells only on which side of the number the result lay.

In assay [1] the test system is SK-BR-3. Description: Antiproliferative activity against human SK-BR3 cells after 96 hrs by MTS assay. In kind it is functional. The conditions noted are these: SK-BR-3, 96 h. In outline: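 Cells were kept in exponential growth in DMEM with 10% FBS, 1% penicillin and 1% glutamine, seeded at 4,000 per well and grown 48 h, with a time-zero plate counted. They were then exposed for 72 h to DMSO (1 v/v) or a concentration range in quadruplicate. Cell number was read by MTS/N-methylphenazine methylsulfate absorbance at 490 minus 630 nm. GI50 is relative to DMSO over the 72 h or 96 h period, and values above 50 µM are given as >50.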

The subject of assay [2] is Saccharomyces cerevisiae. Description: Inhibition of yeast Hsp70 ATPase assessed as ATP hydrolysis relative to control. In outline: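 Purified yeast Hsp70 (Ssa1p) was pre-bound to ATP and run as a single-turnover assay, so that only the hydrolysis step is measured. Compound (300 µM) or DMSO was added at 0 s, and that time was set to zero. Results from multiple experiments were averaged, kinetics were fitted, and the value is the fold change in hydrolysis versus DMSO.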

Assay [3] relates to Saccharomyces cerevisiae. Briefly: Inhibition of SV40 T antigen-stimulated Hsp70 ATPase in yeast assessed as ATP hydrolysis relative to control. In outline: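 Yeast Ssa1p was pre-bound to ATP and run as a single-turnover assay with purified SV40 TAg (0.4 µM). Compound (300 µM) or DMSO was added at 60 s, and that time was set to zero. Runs were averaged over multiple experiments, kinetics were fitted, and the value is the fold change in TAg-stimulated ATP hydrolysis versus DMSO.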

For the molecule `CCCCCCN(C(=O)CCCCCN1C(=O)NC(c2ccc(Cl)cc2)C(C(=O)OCc2ccccc2)=C1C)C(C(=O)NCCCC)c1ccc(OCC(=O)OC)c(C(=O)OC)c1` (centres undefined), halving of growth in assay [1] (GI50) required 16 µM. For the same molecule, the values for the Fold change in assay [2] and in assay [3] were 1.3 and -5.1, respectively.

`CC1=C(C(=O)OCc2ccccc2)C(c2ccc3ccccc3c2)NC(=O)N1CCCCCC(=O)O` (centres undefined) yielded a GI50 in assay [1] greater than 50 µM. The Fold change in assay [2] is -1.1; in assay [3], -1.4.

In assay [1], `CCCCCCN(C(=O)CCCCCN1C(=O)NC(c2ccc(-c3ccccc3)cc2)C(C(=O)OCc2ccccc2)=C1C)C(C)C(=O)NCCCC` (centres undefined) displayed a GI50 greater than 50 µM. Also, the Fold change in assay [2] stood at 1.6; in assay [3], 1.

Regarding `CC1=C(C(=O)OCc2ccccc2)C(c2ccccc2-c2ccccc2)NC(=O)N1CCCCCC(=O)O` (centres undefined), in assay [1], the GI50 is greater than 50 µM. Moreover, the Fold change in assay [2] was 1; in assay [3] it was -5.

With `CCCCCCN(C(=O)CCCCCN1C(=O)NC(c2ccc(-c3ccccc3)cc2)C(C(=O)OCc2ccccc2)=C1C)C(C(=O)NCCCC)c1ccccn1` (centres undefined), the 50% growth inhibitory concentration (GI50) in assay [1] was greater than 50 µM. The Fold change in assay [2] was 4.2; in assay [3], 5.5.

In turn, `CCCCCCN(C(=O)CCCCCN1C(=O)NC(c2ccc(-c3ccccc3)cc2)C(C(=O)OCc2ccccc2)=C1C)C(C(=O)NCCCC)c1cccc(C(=O)OC)c1` (centres undefined) had a GI50 in assay [1] greater than 50 µM. Further, the Fold change is 3.7 in assay [2] and -2 in assay [3].

Molecule `CCCCNC(=O)C(c1ccc(OCC(=O)OC)c(C(=O)OC)c1)N(CCc1c[nH]c2ccccc12)C(=O)CCCCCN1C(=O)NC(c2ccc(-c3ccccc3)cc2)C(C(=O)OCc2ccccc2)=C1C` (centres undefined) displayed a 50% growth inhibitory concentration (GI50) in assay [1] greater than 50 µM. In addition, the Fold change in assay [2] is 10.3; in assay [3] it was -1.3.

`CCCCNC(=O)C(c1ccc(OCC(=O)OC)c(C(=O)OC)c1)N(CCC1=CCCCC1)C(=O)CCCCCN1C(=O)NC(c2ccc(-c3ccccc3)cc2)C(C(=O)OCc2ccccc2)=C1C` (centres undefined) yielded a GI50 in assay [1] of 39 µM. In addition, the Fold change is 6.1 in assay [2] and -1.2 in assay [3].

For `CCCCCCN(C(=O)CCCCCN1C(=O)NC(c2ccc([N+](=O)[O-])cc2)C(C(=O)OCc2ccccc2)=C1C)C(C(=O)NCCCC)c1ccc(OCC(=O)OC)c(C(=O)OC)c1` (centres undefined), growth in assay [1] was halved (GI50) at 6.9 µM. The Fold change in assay [2] is 1; in assay [3] it was -1.1.

Consider `CCCCCCN(C(=O)CCCCCN1C(=O)NC(c2ccc(C(F)(F)F)cc2)C(C(=O)OCc2ccccc2)=C1C)C(C(=O)NCCCC)c1ccc(OCC(=O)OC)c(C(=O)OC)c1` (centres undefined), for which the GI50 in assay [1] is greater than 50 µM. Moreover, the Fold change is 1 in assay [2] and -4.8 in assay [3].

Take `CCCCCCN(C(=O)CCCCCN1C(=O)NC(c2ccc(C(C)(C)C)cc2)C(C(=O)OCc2ccccc2)=C1C)C(C(=O)NCCCC)c1ccc(OCC(=O)OC)c(C(=O)OC)c1` (centres undefined): it took 29 µM to inhibit growth in assay [1] by half (GI50). For the same molecule, the Fold change in assay [2] was 1.2; in assay [3] it was -5.2.

In the case of `CC1=C(C(=O)OCc2ccccc2)C(C2CC2)NC(=O)N1CCCCCC(=O)O` (centres undefined), in assay [1], the GI50 is greater than 50 µM. Moreover, the Fold change in assay [2] amounted to 1.1; in assay [3] it was 1.

The molecule `CCCCNC(=O)C(c1ccc(OCC(=O)OC)c(C(=O)OC)c1)N(Cc1ccccc1)C(=O)CCCCCN1C(=O)NC(c2ccc(-c3ccccc3)cc2)C(C(=O)OCc2ccccc2)=C1C` (centres undefined) came in with a GI50 in assay [1] of 14 µM. Besides, the Fold change was 1.5 in assay [2] and -1.9 in assay [3].

In turn, `CCCCCCN(C(=O)CCCCCN1C(=O)NC(c2ccc(-c3ccccc3)cc2)C(C(=O)OCc2ccccc2)=C1C)C(C(=O)NCCCC)c1ccc(O)c(C(=O)OC)c1` (centres undefined) showed a GI50 in assay [1] greater than 50 µM. For the same molecule, the Fold change came out at 19.1 in assay [2] and 2.1 in assay [3].

In the case of `COC(=O)CCCCCN1C(=O)NC(c2ccc(-c3ccccc3)cc2)C(C(=O)OCc2ccccc2)=C1C` (centres undefined), the GI50 in assay [1] was greater than 50 µM. The figures for the Fold change in assay [2] and in assay [3] were 2.6 and -1.2, respectively.

Turning to `CCCCCCN(C(=O)CCCCCN1C(=O)NC(c2ccc(C3CCCCC3)cc2)C(C(=O)OCc2ccccc2)=C1C)C(C(=O)NCCCC)c1ccc(OCC(=O)OC)c(C(=O)OC)c1` (centres undefined), the GI50 in assay [1] amounted to 42 µM. Also, the results for the Fold change in assay [2] and in assay [3] were 2.2 and -1.6, respectively.

`CC1=C(C(=O)OCc2ccccc2)C(c2ccc(C3CCCCC3)cc2)NC(=O)N1CCCCCC(=O)O` (centres undefined) returned a GI50 in assay [1] greater than 50 µM. Further, the Fold change in assay [2] was 1.1; in assay [3], -2.4.

In assay [1], `CC1=C(C(=O)OCc2ccccc2)C(c2ccc(C(C)(C)C)cc2)NC(=O)N1CCCCCC(=O)O` (centres undefined) displayed a GI50 greater than 50 µM. For the same molecule, the Fold change in assay [2] is 1; in assay [3], -3.5.

Take `CCCCCCN(C(=O)CCCCCN1C(=O)NC(c2ccc(-c3ccccc3)cc2)C(C(=O)OCc2ccccc2)=C1C)C(C(=O)NCCCC)c1ccc(OCC(=O)OC)cc1` (centres undefined): in assay [1], it took 48 µM to inhibit growth by half (GI50). In addition, the Fold change in assay [2] amounted to 1.1; in assay [3], 1.2.

Take `CC1=C(C(=O)OCc2ccccc2)C(c2ccc(-c3ccccc3)cc2)NC(=O)N1CCCCCC(=O)O` (centres undefined): in assay [1], the GI50 is greater than 50 µM. For the same molecule, the Fold change in assay [2] is 1.1; in assay [3], -3.5.

`CCCCCCN(C(=O)CCCCCN1C(=O)NC(c2cccc([N+](=O)[O-])c2)C(C(=O)OCc2ccccc2)=C1C)C(C(=O)NCCCC)c1ccc(OCC(=O)OC)c(C(=O)OC)c1` (centres undefined) returned a GI50 in assay [1] of 6 µM. Besides, the results for the Fold change in assay [2] and in assay [3] were 1.1 and -1.5, respectively.

In the case of `CCCCCCN(C(=O)CCCCCN1C(=O)NC(c2ccc(-c3ccccc3)cc2)C(C(=O)OCc2ccccc2)=C1C)C(C(=O)NCCCC)c1ccccc1` (centres undefined), in assay [1], the GI50 was greater than 50 µM. In addition, the Fold change was found to be 3.2 in assay [2] and 1.1 in assay [3].

For the molecule `CCCCCCN(C(=O)CCCCCN1C(=O)NC(c2ccc3ccccc3c2)C(C(=O)OCc2ccccc2)=C1C)C(C(=O)NCCCC)c1ccc(OCC(=O)OC)c(C(=O)OC)c1` (centres undefined), it took 10 µM to inhibit growth in assay [1] by half (GI50). Further, the Fold change in assay [2] is 1; in assay [3] it was -1.1.

On to `CCCCCCN(C(=O)CCCCCN1C(=O)NC(c2ccccc2-c2ccccc2)C(C(=O)OCc2ccccc2)=C1C)C(C(=O)NCCCC)c1ccc(OCC(=O)OC)c(C(=O)OC)c1` (centres undefined), for which the GI50 in assay [1] worked out at 17 µM. The Fold change was -1.1 in assay [2] and -4 in assay [3].

The molecule `CCCCCCN(C(=O)CCCCCN1C(=O)NC(C2CCCCC2)C(C(=O)OCc2ccccc2)=C1C)C(C(=O)NCCCC)c1ccc(OCC(=O)OC)c(C(=O)OC)c1` (centres undefined) gave a GI50 in assay [1] of 6.3 µM. In addition, the values for the Fold change in assay [2] and in assay [3] were 1.2 and -2.1, respectively.

In assay [1], `CCCCNC(=O)C(c1ccc(OCC(=O)OC)c(C(=O)OC)c1)N(CCc1ccccn1)C(=O)CCCCCN1C(=O)NC(c2ccc(-c3ccccc3)cc2)C(C(=O)OCc2ccccc2)=C1C` (centres undefined) yielded a GI50 of 7.5 µM. Moreover, the Fold change in assay [2] and in assay [3] was -1.1 throughout.

In assay [1], `CC1=C(C(=O)OCc2ccccc2)C(c2ccccc2)NC(=O)N1CCCCCC(=O)O` (centres undefined) gave a GI50 greater than 50 µM. Besides, the Fold change in assay [2] was 1.5; in assay [3] it was -1.1.

`CC(=O)O[C@H]1C(=O)[C@@]2(C)[C@H]([C@H](OC(=O)c3ccccc3)[C@]3(O)C[C@H](OC(=O)[C@H](O)[C@@H](NC(=O)c4ccccc4)c4ccccc4)C(C)=C1C3(C)C)[C@]1(OC(C)=O)CO[C@@H]1C[C@@H]2O` [PACLITAXEL] registered a GI50 in assay [1] of 6.1 µM.

For `COC(=O)CCCCCN1C(=O)NC(C2CC2)C(C(=O)OCc2ccccc2)=C1C` (centres undefined), the GI50 in assay [1] is greater than 50 µM. Further, the Fold change in assay [2] was found to be 1.9; in assay [3], 1.

In assay [1], `CCCCCCN(C(=O)CCCCCN1C(=O)NC(c2ccc(-c3ccccc3)cc2)C(C(=O)OCc2ccccc2)=C1C)C(C(=O)NCCCC)C1CCCCC1` (centres undefined) registered a GI50 greater than 50 µM. Besides, the Fold change in assay [2] was found to be 3.2; in assay [3] it was 1.1.

The molecule `CC1=C(C(=O)OCc2ccccc2)C(c2ccc([N+](=O)[O-])cc2)NC(=O)N1CCCCCC(=O)O` (centres undefined) yielded a GI50 in assay [1] greater than 50 µM. Moreover, the values for the Fold change in assay [2] and in assay [3] were 1.2 and 1.1, respectively.

With `CC1=C(C(=O)OCc2ccccc2)C(c2cccc([N+](=O)[O-])c2)NC(=O)N1CCCCCC(=O)O` (centres undefined), the GI50 in assay [1] was greater than 50 µM. Moreover, the Fold change is -1.1 in assay [2] and 1.1 in assay [3].

In assay [1], `CC1=C(C(=O)OCc2ccccc2)C(C2CCCCC2)NC(=O)N1CCCCCC(=O)O` (centres undefined) registered a GI50 greater than 50 µM. For the same molecule, the Fold change came to 1 in assay [2] and 1.5 in assay [3].

Consider `COC(=O)CCCCCN1C(=O)NC(c2ccccc2)C(C(=O)OCc2ccccc2)=C1C` (centres undefined), for which the GI50 in assay [1] is greater than 50 µM. Also, the Fold change is 2.3 in assay [2] and -1.7 in assay [3].

`CC1=C(C(=O)OCc2ccccc2)C(c2ccc(Cl)cc2)NC(=O)N1CCCCCC(=O)O` (centres undefined) showed a GI50 in assay [1] greater than 50 µM. Moreover, the Fold change in assay [2] is 1.3; in assay [3], -1.6.

For the molecule `CCCCCCN(C(=O)CCCCCN1C(=O)NC(c2ccc(-c3ccccc3)cc2)C(C(=O)OCc2ccccc2)=C1C)C(C(=O)NCCCC)c1ccc(-c2ccccc2)cc1` (centres undefined), the GI50 in assay [1] is greater than 50 µM. The results for the Fold change in assay [2] and in assay [3] were 9.9 and 6, respectively.

For the molecule `CCCCCCN(C(=O)CCCCCN1C(=O)NC(c2ccc(-c3ccccc3)cc2)C(C(=O)OCc2ccccc2)=C1C)C(C(=O)NCCCC)c1ccc(OCC(=O)O)c(C(=O)O)c1` (centres undefined), the GI50 in assay [1] was greater than 50 µM. Further, the Fold change is 1.1 in assay [2] and -2.2 in assay [3].

The record behind these values is ChEMBL document CHEMBL1143913, “Pyrimidinone-peptoid hybrid molecules with distinct effects on molecular chaperone function and cell proliferation” (Bioorg Med Chem, 2008).
